Data set [1] is described as follows: Neurotoxicity against human U87 cells assessed as growth inhibition measured after 48 hrs by MTT assay. In kind it is toxicity, cell-based, U-87MG ATCC. The method in brief: (§1)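 Cells kept in DMEM with 10% FBS, 2 mM L-glutamine, penicillin/streptomycin, 37 °C, 5% CO₂. Seeded ~5,000 cells/well, 1 day, then exposed to compound at 0.1-500 µM for 48 h. MTT 0.5% (w/v) added for 4 h, formazan dissolved in DMSO/ethanol 1:1, absorbance read. Triplicates, as % of untreated control. GI50 from concentration-response curves.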

The nature of data set [2]: Cytotoxicity against human MCF7 cells assessed as growth inhibition measured after 48 hrs by MTT assay. Type of data set: toxicity, cell-based. The method in brief: as §1
On the technique in general: Tetrazolium dyes change colour on reduction, which living cells bring about.

Data set [3] is described as follows: Hepatotoxicity against human HepG2 cells assessed as growth inhibition measured after 48 hrs by MTT assay. Type of data set: toxicity, cell-based. The method in brief: as §1
In data set [4] the target is T1, Cholinesterase (Equus caballus, UniProt P81908). The data set is described as follows: Inhibition of horse serum BChE pretreated for 20 mins followed by butyrylthiocholine iodide substrate addition measured for 5 mins by Ellman's method. For orientation: In Ellman's method for cholinesterases, released thiocholine reacts with DTNB.
T1 sequence (P81908 whole entry): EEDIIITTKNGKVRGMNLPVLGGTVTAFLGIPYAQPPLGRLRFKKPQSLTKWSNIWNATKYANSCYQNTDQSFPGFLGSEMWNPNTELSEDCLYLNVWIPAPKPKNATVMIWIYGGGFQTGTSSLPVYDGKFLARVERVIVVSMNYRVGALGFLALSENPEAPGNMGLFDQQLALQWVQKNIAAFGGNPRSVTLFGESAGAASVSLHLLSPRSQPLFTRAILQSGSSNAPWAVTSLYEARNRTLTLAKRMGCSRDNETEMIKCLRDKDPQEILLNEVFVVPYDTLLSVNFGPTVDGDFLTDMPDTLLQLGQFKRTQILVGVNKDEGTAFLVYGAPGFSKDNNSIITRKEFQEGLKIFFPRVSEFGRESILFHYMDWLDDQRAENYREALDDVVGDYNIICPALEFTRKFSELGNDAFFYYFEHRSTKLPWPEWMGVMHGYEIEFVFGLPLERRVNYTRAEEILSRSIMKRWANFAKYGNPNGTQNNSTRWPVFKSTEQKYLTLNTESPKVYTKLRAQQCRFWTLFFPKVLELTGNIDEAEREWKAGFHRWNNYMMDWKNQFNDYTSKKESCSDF
Data set [5] has as its target Acetylcholinesterase (Electrophorus electricus, UniProt O42275). In words: Inhibition of electric eel AChE pretreated for 20 mins followed by acetylthiocholine iodide substrate addition measured for 5 mins by Ellman's method.
Data set [6] can be described thus: Neuroprotective activity against NMDA-induced toxicity in human SH-SY5Y cells assessed as cell viability at 5 uM incubated for 48 hrs by MTT assay relative to control. In kind it is functional. The conditions noted are these: read-out: Activity. The method in brief:
(§2)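 SH-SY5Y in DMEM with 2% FBS, seeded ~5,000 cells/well and grown 1 day. Co-exposed 48 h at 37 °C to NMDA (250 µM final) plus test compound. MTT (0.5% w/v) added for 4 h, formazan dissolved in DMSO/ethanol 1:1, absorbance read. Triplicates as % of untreated control, mean ± SEM; one-way ANOVA with Dunnett's test.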

Data set [7] is described as follows: Neurotoxicity against human SH-SY5Y cells assessed as growth inhibition measured after 48 hrs by MTT assay. In kind it is toxicity, cell-based. The conditions noted are these: for GI50 at 48 h: SH-SY5Y cells; for growth inhibition (GI): sh-sy5y, 48 h. In outline: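 SH-SY5Y grown in DMEM/10% FBS, then treated in reduced-serum (2% FBS) medium. Compounds from 20 mM DMSO stock, tested at 0.1-1000 µM for 48 h after 1-day attachment at ~5,000 cells/well. MTT 4 h, DMSO/ethanol solubilization, absorbance. Triplicate wells, % of untreated control. GI50 from dose-response.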

For data set [8], the target named is T1, Cholinesterase. The data set is described as follows: Competitive inhibition of horse serum BChE in presence of varying levels of butyrylthiocholine iodide substrate by Lineweaver-burk plot method. In outline: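 Lineweaver-Burk fit (1/v vs 1/[S]) using fixed enzyme at 0.09 U×mL^-1, substrate varied 25−250 µM, run without inhibitor and with inhibitor at four concentrations spanning 0.5-5.0 nM.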

Data set [9] deals with T2, Acetylcholinesterase (Homo sapiens, UniProt P22303). In words: Inhibition of human AChE at 10 uM pretreated for 20 mins followed by acetylthiocholine iodide substrate addition measured for 5 mins by Ellman's method relative to control. The method in brief: (§3)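 Ellman colorimetric assay with DTNB (3.3 mM stock, pH 7.0 PB). Test compound (five to seven concentrations, 1×10^-4 to 1×10^-9 M; or single 10 µM point) preincubated with enzyme 20 min at 25 °C in 0.1 M PB pH 8.0. Rate followed at 412 nm for 5.0 min after adding thiocholine substrate (0.05 mM). IC50 by nonlinear regression, mean of ≥3 independent determinations.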
T2 sequence (P22303 whole entry): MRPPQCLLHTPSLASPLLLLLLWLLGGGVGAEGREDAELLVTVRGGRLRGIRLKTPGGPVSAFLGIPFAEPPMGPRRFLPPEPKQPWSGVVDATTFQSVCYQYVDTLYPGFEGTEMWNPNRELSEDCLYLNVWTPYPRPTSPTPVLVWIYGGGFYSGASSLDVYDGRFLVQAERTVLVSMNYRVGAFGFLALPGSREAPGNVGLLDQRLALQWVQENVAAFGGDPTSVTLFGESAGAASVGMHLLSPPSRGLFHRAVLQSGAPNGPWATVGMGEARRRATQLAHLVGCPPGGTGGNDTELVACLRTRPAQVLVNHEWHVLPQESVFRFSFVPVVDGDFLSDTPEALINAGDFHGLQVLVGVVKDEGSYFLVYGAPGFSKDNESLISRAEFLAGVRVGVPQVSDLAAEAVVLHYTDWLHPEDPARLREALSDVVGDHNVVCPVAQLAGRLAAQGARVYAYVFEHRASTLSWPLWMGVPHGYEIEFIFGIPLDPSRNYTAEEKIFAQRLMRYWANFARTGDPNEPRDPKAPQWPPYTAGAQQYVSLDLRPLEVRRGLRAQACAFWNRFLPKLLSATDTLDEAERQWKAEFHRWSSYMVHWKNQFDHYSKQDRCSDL

The target of data set [10] is Cholinesterase (Homo sapiens, UniProt P06276). The data set is described as follows: Inhibition of human BChE pretreated for 20 mins followed by butyrylthiocholine iodide substrate addition measured for 5 mins by Ellman's method. The method in brief: as §3
Chain of Cholinesterase (Homo sapiens, UniProt P06276) (P06276 whole entry): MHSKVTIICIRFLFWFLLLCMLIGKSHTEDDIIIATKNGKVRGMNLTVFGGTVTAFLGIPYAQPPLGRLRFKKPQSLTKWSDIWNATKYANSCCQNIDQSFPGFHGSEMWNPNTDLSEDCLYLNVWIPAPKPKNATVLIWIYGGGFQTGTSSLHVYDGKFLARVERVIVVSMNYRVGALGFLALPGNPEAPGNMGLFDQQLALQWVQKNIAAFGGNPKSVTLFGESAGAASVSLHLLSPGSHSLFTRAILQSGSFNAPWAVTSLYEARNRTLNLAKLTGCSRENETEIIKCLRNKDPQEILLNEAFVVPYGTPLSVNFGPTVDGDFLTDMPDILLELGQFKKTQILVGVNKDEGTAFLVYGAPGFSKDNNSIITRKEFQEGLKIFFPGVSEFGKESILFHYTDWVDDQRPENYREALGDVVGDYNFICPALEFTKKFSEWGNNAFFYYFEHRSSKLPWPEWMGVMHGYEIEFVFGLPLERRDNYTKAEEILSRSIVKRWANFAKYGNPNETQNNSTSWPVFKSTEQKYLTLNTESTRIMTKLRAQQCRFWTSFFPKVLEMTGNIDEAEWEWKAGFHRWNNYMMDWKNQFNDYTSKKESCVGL
The nature of data set [11]: Neuroprotective activity against NMDA-induced toxicity in human SH-SY5Y cells assessed as cell viability at 0.5 uM incubated for 48 hrs by MTT assay relative to control. In kind it is functional. The conditions noted are these: read-out: Activity. In outline: as §2
Data set [12] concerns the target Cholinesterase (Equus caballus) (UniProt P81908). In words: Inhibition of horse serum BChE at 10 uM pretreated for 20 mins followed by butyrylthiocholine iodide substrate addition measured for 5 mins by Ellman's method relative to control. In outline:
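Ellman colorimetric assay. BChE (0.9 U/mL stock in 0.1 M PB pH 8.0) with DTNB (3.3 mM stock in pH 7.0 PB plus NaHCO₃) and inhibitor (1×10^-4 to 1×10^-9 M, five to seven concentrations; or single 10 µM point) preincubated 20 min at 25 °C. Butyrylthiocholine iodide (0.05 mM stock) then added and absorbance read at 412 nm for 5.0 min. IC50 from nonlinear regression of log response curves, mean of ≥3 independent runs.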

In data set [13] the target is T1, Cholinesterase. In words: Stability assessed as horse serum BChE mediated compound hydrolysis at 300 x 10^-7M at pH 8 measured every 5 mins for 1 hr by UV-Vis spectra analysis. The following applies: buffer, pH 8, 1 h, 30 µM. In kind it is ADME.
Data set [14] concerns the target T2, Acetylcholinesterase. The data set is described as follows: Inhibition of human AChE pretreated for 20 mins followed by acetylthiocholine iodide substrate addition measured for 5 mins by Ellman's method. The method in brief:
as §3

Data set [15] addresses T1, Cholinesterase. In words: Stability assessed as horse serum BChE mediated compound hydrolysis at 300 x 10^-6M at pH 8 measured every 5 mins for 1 hr by UV-Vis spectra analysis. In kind it is ADME. The following applies: buffer, pH 8, 1 h, 300 µM.
The next data set concerns SH-SY5Y. The data set is described as follows: Neuroprotective activity against NMDA-induced toxicity in human SH-SY5Y cells assessed as increase in cell viability at 0.5 uM incubated for 48 hrs by MTT assay. In kind it is functional, cell-based. In outline: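 SH-SY5Y at ~5,000 cells/well in reduced-serum (2% FBS) medium co-exposed 48 h at 37 °C to NMDA (250 µM final) and compound. Viability by MTT, as % of NMDA-untreated cells. Mean ± SEM; one-way ANOVA with Dunnett's test, P < 0.05 significant.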

The source made the active and inactive calls. No cut-off for these calls is given here.

Chain of Acetylcholinesterase (Electrophorus electricus, UniProt O42275) (O42275 whole entry): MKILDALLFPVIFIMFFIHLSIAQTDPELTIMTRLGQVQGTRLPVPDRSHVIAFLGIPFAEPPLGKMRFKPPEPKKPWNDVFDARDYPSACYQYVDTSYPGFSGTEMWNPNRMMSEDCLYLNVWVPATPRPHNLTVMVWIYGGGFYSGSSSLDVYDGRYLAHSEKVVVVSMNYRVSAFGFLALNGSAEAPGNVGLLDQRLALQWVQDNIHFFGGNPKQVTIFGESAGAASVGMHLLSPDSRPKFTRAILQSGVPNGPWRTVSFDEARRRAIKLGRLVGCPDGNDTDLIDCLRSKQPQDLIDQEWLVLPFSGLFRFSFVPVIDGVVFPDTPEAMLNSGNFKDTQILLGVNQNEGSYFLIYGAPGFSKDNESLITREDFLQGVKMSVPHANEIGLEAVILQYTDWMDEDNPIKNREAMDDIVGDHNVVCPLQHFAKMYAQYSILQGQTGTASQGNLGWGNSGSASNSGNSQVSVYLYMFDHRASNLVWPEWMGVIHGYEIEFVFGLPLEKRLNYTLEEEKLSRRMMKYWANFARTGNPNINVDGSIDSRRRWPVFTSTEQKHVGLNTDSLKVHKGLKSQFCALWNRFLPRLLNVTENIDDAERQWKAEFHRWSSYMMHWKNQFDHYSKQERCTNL
Chain of Cholinesterase (Equus caballus) (P81908 whole entry): as the sequence (P81908 whole entry) above

As to `O=c1[nH]cc(F)c(=O)[nH]1` [FLUOROURACIL], the figures for the GI50 at 48 h in data set [1], in data set [2] and in [3] were 13 µM, 4.5 µM and 7 µM, respectively.

As for `Cc1ccc(CCn2c3c(c4ccccc42)C(=O)NCCC3)cc1`, the IC50 (in general, the concentration at which inhibition is half-maximal) on Cholinesterase [4] was 68.2 µM.

Consider `CC(C)CCn1c2c(c3ccccc31)C(=O)NCCC2`, for which the results for the half-maximal inhibitory concentration (IC50) at Acetylcholinesterase [5] and on Cholinesterase [4] were 100 µM and 22.3 µM, respectively.

For the compound `CC12CC3CC(C)(C1)CC(N)(C3)C2` [MEMANTINE], the viability at 5 µM in data set [6] was determined as 68%. Moreover, in data set [7], the 50% growth inhibitory concentration (GI50) (in general, the concentration giving 50% growth inhibition) at 48 h stood at 145 µM and the “growth inhibition (GI)” value is on record as “Dose-dependent effect”.

For the compound `O=C1NCCCc2c1c1ccccc1n2CCc1cccc(F)c1`, the IC50 stood at 0.0015 µM at Cholinesterase [4] and 0.0018 µM at Cholinesterase [10]. For the same compound, on Cholinesterase [8], the Ki – broadly, a dissociation constant, usually derived from enzyme kinetics or from competition with a known ligand – was found to be 0.0007 µM. Further, the inhibition (in general, the change of the read-out against control, counted positive when it falls) at Acetylcholinesterase [9] amounted to 6%. Also, the concentration for 50% growth inhibition (GI50) at 48 h in data set [7] came out at 2.61 µM; in data set [1] it was 162 µM; in data set [2] it was 162 µM; in data set [3], 159 µM. In data set [7], the “growth inhibition (GI)” value is “Dose-dependent effect”. The viability at 0.5 µM in data set [11] was 70%.

For `CCOC(=O)CCCn1c2c(c3ccccc31)C(=O)NCCC2`, the half-inhibitory concentration (IC50) on Acetylcholinesterase [5] is 60 µM; at Cholinesterase [4] it was 25.7 µM.

In the case of `CCOC(=O)NCCCn1c2c(c3ccccc31)C(=O)NCCC2`, the concentration for half-maximal inhibition (IC50) at Acetylcholinesterase [5] was determined as 110 µM; on Cholinesterase [4], 15 µM.

Turning to `CCCNC(=O)c1cn(CCc2ccccc2)c2ccccc12`, the IC50 stood at 10.3 µM on Acetylcholinesterase [5] and 12.6 µM at Cholinesterase [4].

For the compound `Cl.c1ccc(CCn2c3c(c4ccccc42)CNCCC3)cc1`, the IC50 on Cholinesterase [4] was 1.14 µM. Moreover, the GI50 at 48 h turned out to be 5.6 µM in [7], 41 µM in [1], 28 µM in [2] and 25 µM in [3]. The “growth inhibition (GI)” value in data set [7] is on record as “Dose-dependent effect”. Besides, the viability at 0.5 µM in data set [11] was found to be 76%.

On to `CC(=O)OCCCCn1c2c(c3ccccc31)C(=O)NCCC2`, for which the IC50 at Cholinesterase [4] turned out to be 10.7 µM.

Take `O=C1NCCCc2c1c1ccccc1n2Cc1ccccc1`: the inhibition in data set [12] is 25%.

On to `O=C1NCCCc2c1c1cc(F)ccc1n2CCc1ccccc1`, for which the IC50 at Cholinesterase [4] worked out at 0.028 µM.

As to `O=C1CCCc2c(c3ccccc3n2CCc2ccccc2)N1`, the inhibition in [12] worked out at 25%. At Cholinesterase [13], the Stability result is recorded as “Stable”.

On to `CN1CCCc2c(c3ccccc3n2CCc2ccccc2)C1=O`, for which the IC50 on Acetylcholinesterase [5] amounted to 44.8 µM. Moreover, in data set [12], the inhibition came to 10%.

Turning to `O=C1CCCc2c1c1ccccc1n2CCc1ccccc1`, the IC50 at Acetylcholinesterase [5] and at Cholinesterase [4] was 10 µM each time.

`O=C1NCCCc2c1c1ccccc1n2CCc1ccc(Cl)cc1`: at Cholinesterase [4], the IC50 amounted to 1.9 µM.

On to `O=C1NCCCc2c1c1ccccc1n2CCc1ccc(F)cc1`, for which, in data set [6], the viability at 5 µM is 76.6%. In addition, the IC50 amounted to 0.23 µM at Cholinesterase [4], 10 µM on Acetylcholinesterase [14] and 5 µM at Cholinesterase [10]. Besides, the concentration for 50% growth inhibition (GI50) at 48 h in data set [7] was 251 µM; in data set [1], over 500 µM; in data set [2], over 500 µM; in [3] it was 230 µM. Also, the “growth inhibition (GI)” value in data set [7] is given as “Dose-dependent effect”.

As to `O=C1NCCCc2c1c1ccccc1n2CCc1ccccc1`, the viability at 5 µM in data set [6] was determined as 76.9%. Also, the concentration for half-maximal inhibition (IC50) at Acetylcholinesterase [5] turned out to be 20 µM; at Cholinesterase [4] it was 0.024 µM; on Acetylcholinesterase [14], 12.6 µM; on Cholinesterase [10] it was 0.013 µM. Further, on Cholinesterase [15], the Stability result is on record as “Stable”. Further, the GI50 at 48 h in data set [7] turned out to be 138 µM; in [1], 288 µM; in data set [2], 170 µM; in data set [3], 120 µM. The “growth inhibition (GI)” value in data set [7] is recorded as “Dose-dependent effect”. The outcome in the data set on SH-SY5Y was Active.

For the compound `O=C1NCCCc2c1c1ccccc1n2CCCc1ccccc1`, the inhibition in data set [12] came to 20%.

Take `O/N=C1\CCCc2c1c1ccccc1n2CCc1ccccc1`: the inhibition in data set [12] was 5%.

With `O=C1NCCCc2c1c1ccccc1n2CCc1cccc(Cl)c1`, the IC50 on Cholinesterase [4] is 0.065 µM.

The record behind these values is ChEMBL document CHEMBL3877261, “New azepino[4,3-b]indole derivatives as nanomolar selective inhibitors of human butyrylcholinesterase showing protective effects against NMDA-induced neurotoxicity” (Eur J Med Chem, 2017).
